The record followed here is ChEMBL document CHEMBL4311940, “Design, Synthesis, and Biological Evaluation of 4-Methyl Quinazoline Derivatives as Anticancer Agents Simultaneously Targeting Phosphoinositide 3-Kinases and Histone Deacetylases” (J Med Chem, 2019).

For assay [1], the target named is Phosphatidylinositol 4,5-bisphosphate 3-kinase catalytic subunit alpha isoform (Homo sapiens, UniProt P42336). The experiment in a line: Inhibition of recombinant human PI3Kalpha using PIP2 as substrate incubated for 1 hr by kinase-glo assay. On the technique in general: Kinase-Glo measures the ATP left after a reaction by luminescence.
The next assay has as its target Histone deacetylase 1 (Homo sapiens, UniProt Q13547). In words: Inhibition of recombinant C-terminal His/FLAG-tagged HDAC1 (unknown origin) expressed in baculovirus infected Sf9 insect cells using Ac-peptide as substrate preincubated for 15 mins followed by substrate addition and measured after 1 hr.
The subject of assay [2] is HCT-116. In words: Antiproliferative activity against human HCT116 cells after 96 hrs by MTT assay. Type of assay: functional, cell-based. The following applies: HCT-116, 96 h. Background: Formazan colour is commonly taken as a measure of viable cells.
Assay [3] deals with HCT-116. In words: Potency index, ratio of IC50 for SAHA to test compound IC50 for human HCT116 cells. Type of assay: functional.
The next assay deals with HGC-27. The experiment in a line: Antiproliferative activity against human HGC27 cells after 96 hrs by MTT assay. The class given is functional, cell-based. The note with it: HGC-27, 96 h.
A further assay has as its system Bel-7402. The experiment in a line: Antiproliferative activity against human Bel7402 cells after 96 hrs by MTT assay. Type of assay: functional, cell-based. The following applies: Bel-7402, 96 h.
The next assay concerns DU-145. The experiment in a line: Antiproliferative activity against human DU145 cells after 96 hrs by MTT assay. Type of assay: functional, cell-based. The following applies: DU-145, 96 h.
A further assay concerns NCI-H1299. In words: Antiproliferative activity against human NCI-H1299 cells after 96 hrs by MTT assay. The class given is functional, cell-based. The note with it: NCI-H1299, 96 h.
The next assay relates to MCF7. The experiment in a line: Antiproliferative activity against human MCF7 cells after 96 hrs by MTT assay. The class given is functional, cell-based. The following applies: MCF7, 96 h.
The test system of another assay is NCI-H460. The experiment in a line: Antiproliferative activity against human NCI-H460 cells after 96 hrs by MTT assay. The class given is functional, cell-based. The following applies: NCI-H460, 96 h.
In a further assay the test system is MDA-MB-453. In words: Antiproliferative activity against human MDA-MB-453 cells after 96 hrs by MTT assay. The class given is functional, cell-based. The note with it: MDA-MB-453, 96 h.
A further assay concerns THP-1. The experiment in a line: Antiproliferative activity against human THP1 cells after 96 hrs by MTT assay. Type of assay: functional, cell-based. The following applies: THP-1, 96 h.
A further assay relates to HCT-8. In words: Antiproliferative activity against human HCT8 cells after 96 hrs by MTT assay. The class given is functional, cell-based. The note with it: HCT-8, 96 h.
In assay [4] the test system is HCT-116. The experiment in a line: Induction of apoptosis in human HCT116 cells assessed as early apoptotic cells at 500 nM after 48 hrs by Annexin V-FITC/propidium iodide staining-based flow cytometric analysis (reference value: 1.33%). The class given is functional. In general terms: In flow cytometry, cells or beads pass a laser one at a time.
The test system of assay [5] is HCT-116. In words: Induction of apoptosis in human HCT116 cells assessed as necrotic cells at 500 nM after 48 hrs by Annexin V-FITC/propidium iodide staining-based flow cytometric analysis (reference value: 5.23%). The class given is functional.
The test system of another assay is SW1990. The experiment in a line: Antiproliferative activity against human SW1990 cells after 96 hrs by MTT assay. The class given is functional, cell-based. The following applies: SW1990, 96 h.
Assay [6] concerns HCT-116. The experiment in a line: Induction of apoptosis in human HCT116 cells assessed as late apoptotic cells at 500 nM after 48 hrs by Annexin V-FITC/propidium iodide staining-based flow cytometric analysis (reference value: 3.87%). Type of assay: functional.
Another assay relates to K562. The experiment in a line: Antiproliferative activity against human K562 cells after 96 hrs by MTT assay. The note with it: K562, 96 h. The class given is functional, cell-based.
A further assay deals with Huh-7. The experiment in a line: Antiproliferative activity against human HuH7 cells after 96 hrs by MTT assay. Type of assay: functional, cell-based. The note with it: Huh-7, 96 h.
The next assay relates to HepG2. In words: Antiproliferative activity against human HepG2 cells after 96 hrs by MTT assay. The class given is functional, cell-based. The note with it: HepG2, 96 h.
The test system of assay [7] is HCT-116. In words: Induction of cell cycle arrest in human HCT116 cells assessed as accumulation at G2/M phase at 500 nM after 24 hrs by propidium iodide/RNase staining-based FACS analysis. The class given is functional. Summed up:
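HCT116 cells cultured overnight in 6-well plates, exposed to compound at various concentrations for 24 h; FxCycle PI/RNase staining and flow cytometry for cell cycle phase distribution.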

The next assay relates to U-87 MG. In words: Antiproliferative activity against human U87 cells after 96 hrs by MTT assay. The class given is functional, cell-based, U-87MG ATCC.
The next assay concerns Capan-2. In words: Antiproliferative activity against human Capan2 cells after 96 hrs by MTT assay. The class given is functional, cell-based. The note with it: Capan-2, 96 h.
The test system of assay [8] is HCT-116. The experiment in a line: Induction of apoptosis in human HCT116 cells assessed as live cells at 500 nM after 48 hrs by Annexin V-FITC/propidium iodide staining-based flow cytometric analysis (reference value: 89.6%). Type of assay: functional.

Active and inactive are the calls of the source. The calls are words filed in the database; no cut-off is given here.

As a reminder, the IC50 is the concentration at which inhibition is half-maximal.

Phosphatidylinositol 4,5-bisphosphate 3-kinase catalytic subunit alpha isoform, sequence (P42336 whole entry, canonical isoform): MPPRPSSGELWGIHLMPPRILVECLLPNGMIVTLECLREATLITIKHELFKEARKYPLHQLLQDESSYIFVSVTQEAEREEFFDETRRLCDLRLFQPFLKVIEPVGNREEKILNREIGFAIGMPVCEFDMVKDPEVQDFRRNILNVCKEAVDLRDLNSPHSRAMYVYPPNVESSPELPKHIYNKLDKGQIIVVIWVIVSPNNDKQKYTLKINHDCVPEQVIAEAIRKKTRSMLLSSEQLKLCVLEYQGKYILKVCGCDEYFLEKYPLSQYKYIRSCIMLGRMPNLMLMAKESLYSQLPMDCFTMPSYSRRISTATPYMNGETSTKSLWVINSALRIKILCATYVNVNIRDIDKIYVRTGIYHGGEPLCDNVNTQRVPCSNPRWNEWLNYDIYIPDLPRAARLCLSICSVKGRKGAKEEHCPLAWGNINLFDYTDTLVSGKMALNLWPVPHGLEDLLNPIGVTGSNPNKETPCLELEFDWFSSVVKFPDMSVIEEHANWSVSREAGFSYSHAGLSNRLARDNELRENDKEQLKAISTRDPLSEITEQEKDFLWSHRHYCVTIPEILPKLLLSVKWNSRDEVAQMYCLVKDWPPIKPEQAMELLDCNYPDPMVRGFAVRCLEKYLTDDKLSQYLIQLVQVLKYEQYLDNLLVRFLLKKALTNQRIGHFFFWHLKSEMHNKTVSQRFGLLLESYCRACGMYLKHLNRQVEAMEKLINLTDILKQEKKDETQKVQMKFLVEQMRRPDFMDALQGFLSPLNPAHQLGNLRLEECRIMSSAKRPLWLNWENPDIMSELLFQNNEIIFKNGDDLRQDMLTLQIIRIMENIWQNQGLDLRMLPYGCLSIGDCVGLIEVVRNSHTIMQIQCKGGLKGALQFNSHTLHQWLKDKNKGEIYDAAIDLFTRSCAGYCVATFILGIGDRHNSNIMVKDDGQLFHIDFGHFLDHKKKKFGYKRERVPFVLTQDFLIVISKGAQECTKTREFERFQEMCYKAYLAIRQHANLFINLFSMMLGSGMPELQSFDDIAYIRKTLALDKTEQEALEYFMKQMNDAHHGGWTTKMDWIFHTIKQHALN
Histone deacetylase 1, sequence (Q13547 whole entry): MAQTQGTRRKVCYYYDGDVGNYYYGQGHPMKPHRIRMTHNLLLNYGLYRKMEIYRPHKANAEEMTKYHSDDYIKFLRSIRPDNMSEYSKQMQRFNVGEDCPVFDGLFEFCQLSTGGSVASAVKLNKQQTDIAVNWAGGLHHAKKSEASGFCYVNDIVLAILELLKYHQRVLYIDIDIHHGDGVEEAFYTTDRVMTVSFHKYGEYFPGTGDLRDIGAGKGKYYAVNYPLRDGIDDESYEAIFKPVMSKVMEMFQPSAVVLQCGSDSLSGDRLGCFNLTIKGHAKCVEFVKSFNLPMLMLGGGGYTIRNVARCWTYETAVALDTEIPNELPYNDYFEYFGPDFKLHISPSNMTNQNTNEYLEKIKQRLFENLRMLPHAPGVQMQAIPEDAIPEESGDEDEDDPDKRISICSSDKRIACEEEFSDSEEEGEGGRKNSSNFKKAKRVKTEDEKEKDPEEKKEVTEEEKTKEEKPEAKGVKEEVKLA

For `COc1ccc(-c2cc(OCCCCCCC(=O)NO)c3ncnc(C)c3c2)cn1`, the figures for the IC50 (in assay [1]; on Histone deacetylase 1; with HCT-116 [2]) were 0.102 µM, 0.0013 µM and 0.14 µM, respectively. Also, the “Ratio IC50” value with HCT-116 [3] is 10.

Consider `Nc1cc(C(F)(F)F)c(-c2cc(N3CCOCC3)nc(N3CCOCC3)n2)cn1` [BUPARLISIB], for which the IC50 with HGC-27 came to 0.99 µM; in the assay on Bel-7402, 13 µM; in the assay with DU-145, 45 µM; in the assay on NCI-H1299, 3.6 µM; in the assay with MCF7, 5.7 µM; in the assay with NCI-H460 it was 3.2 µM. The IC50 in the assay on MDA-MB-453 came out at 0.37 µM; in the assay on THP-1, 12 µM; in the assay with HCT-8, 1.7 µM; with SW1990, 1.3 µM; with K562, 7.9 µM; in the assay on Huh-7, 2 µM. Further, the IC50 in the assay with HepG2 was 3.2 µM; in the assay with HCT-116 [2], 1.3 µM; in the assay on U-87 MG, 4.8 µM; in the assay with Capan-2, 42 µM. Also, the Activity in the assay on HCT-116 [4] stood at 5.22%; in the assay with HCT-116 [5], 3.46%; in the assay on HCT-116 [6], 6.61%; in the assay with HCT-116 [8], 84.7%. The outcome with HCT-116 [7] was Active.
